# Assay outcomes deposited in PubChem by several laboratories.
# CHOP inhibitor = blocks CHOP induction under ER stress. CHO-K1 CHOP-promoter luciferase, tunicamycin-induced, 15-18 h. inhibition, % at 10 µM. 3.8% of 220,000 active;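 active = compounds that reduced the stress-induced luciferase reporter signal by more than about 70% of percent inhibition, limit read from the data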
# EBV gp42 inh = inhibitors of Epstein-Barr virus glycoprotein 42 | 0.42% of 220,000 active | inhibition, % (tested at 21.74 µM) | Fluorescence polarization binding assay, mP read-out | Q1HVG2; in the data active = inhibition above about 50%
# Target sequence (Q1HVG2 whole entry, looked up): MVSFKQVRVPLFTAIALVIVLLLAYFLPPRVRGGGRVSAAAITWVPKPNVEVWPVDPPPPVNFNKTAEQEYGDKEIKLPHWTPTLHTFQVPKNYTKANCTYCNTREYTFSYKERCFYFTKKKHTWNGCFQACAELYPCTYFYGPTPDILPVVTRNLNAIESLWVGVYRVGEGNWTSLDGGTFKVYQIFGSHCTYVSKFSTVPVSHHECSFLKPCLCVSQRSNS
# TbMetRS inhib = blocks T. brucei methionyl-tRNA synthetase activity. purified T. brucei MetRS, ATP depletion, Kinase-Glo luminescence. 0.4% of 360,000 active. inhibition, % at 11.9 µM;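 active = inhibition above a per-plate cutoff of the control wells' mean inhibition plus 3 SD, cut at about 5.5% in these data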
#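 Dosing: 11.9 µM compound single dose, 0.9% DMSO; Assay system: purified T. brucei MetRS enzyme; Measured by: Kinase-Glo luciferase luminescence reporting remaining unconsumed ATP; Schedule: 15 min plus 2 h at 25 °C.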
# WT yeast gro inh = growth inhibition of WT yeast, mitochondrial fusion screen | AID 1362 | mitochondrial fusion phenotypic screen, WT strain | inhibition, % at 10 µM | 2.1% of 190,000 active; in the data active = inhibition above about 58%; tested in S. cerevisiae
# GRIN3A LBD mod = NR3A (human) ligand-binding domain modulation; 2.5% of 340,000 active; NR3A LBD differential scanning fluorimetry, Tm shift; 0% = protein alone, 100% = glycine-bound protein; AID 1259313; Tm shift relative to glycine control, % at 25 µM;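 active = melting temperature shift of at least 10% of the positive control shift, at one fixed dose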
# MPTP inh = permeability transition pore inhibition | inhibition, % at 10 µM | isolated mouse mitochondria, Ca2+ swelling absorbance, 30 min | 1.4% of 360,000 active;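 active = inhibition of 50% or more, scaled per plate between neutral and stimulator controls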
# Numbers stand for hits; – = inactive; · = no result given. Sampled rows, rich in hits. Any-hit rate of the full collection: about 6.4%.
SMILES,CHOP inhibitor,EBV gp42 inh,TbMetRS inhib,WT yeast gro inh,GRIN3A LBD mod,MPTP inh
COc1cccc(-c2nc3ccccc3s2)c1O,–,–,–,–,–,–
Cc1nc(NC(=O)Nc2ccc(Cl)cc2)sc1C,–,–,–,–,12.1,–
CCOc1ccc(/C(O)=C2/C(=O)C(=O)N(c3ncccn3)C2c2ccc(Cl)cc2)cc1 (stereo not given),–,–,–,·,–,–
Cc1c(CCC(=O)N2CCC(C(=O)NCCCCCC(=O)O)CC2)c(=O)oc2cc3oc4c(c3cc12)CCCC4,·,·,–,·,–,–
CCC(C(=O)OC)n1cnc2scc(-c3ccc(C)c(C)c3)c2c1=O (stereo not given),·,·,–,·,–,–
O=C(Cc1ccc(Cl)cc1)N1CCN(c2ccc(F)cc2)CC1,·,·,–,·,–,–
CC(C)C[C@H]1CN([C@@H](CC(C)C)CN2CCCC2CN2C(=S)NC[C@@H]2Cc2ccc(O)cc2)C(=S)N1CC1CCCCC1 (stereo not given in full),·,·,–,·,13,–
CCOC(=O)c1ccc(NC(=O)c2nc[nH]c2C(=O)NCC(=O)OC(C)(C)C)cc1,–,–,–,·,–,–
COc1ccc(C(c2nnnn2C2CCCCC2)N2CCN(c3ccc(OC)cc3)CC2)cc1 (stereo not given),–,–,–,–,–,–
N#Cc1cnc2c(-c3ccccc3)c(-c3ccccc3)nn2c1N,78,–,–,–,–,–
COCCNC(=O)C1(C)CCCN(Cc2csc(-c3ccc(Cl)cc3)n2)C1 (stereo not given),·,·,–,·,·,–
COc1cc(/C=C2/SC(=NCc3ccccc3)N(Cc3ccccc3)C2=O)ccc1O,–,–,–,–,13.0,–
Cc1cc(NC(=O)CSc2nc(C(C)C)nc3c2c(=O)n(C)c(=O)n3C)no1,–,–,–,–,–,–
O=C1CCCN2N=C(SCC(=O)Nc3ccc(F)cc3F)SC2=N1,·,·,–,·,–,–
C=CCNc1nc(-c2ccc(OC)cc2OC)cs1,–,–,–,–,–,–
O=C1NN=C(c2ccc(Cl)cc2)CC1c1cccc(Br)c1 (stereo not given),78,–,–,77,–,–
COC(=O)C1=C(N)OC2=C(C(=O)CC(C)(C)C2)C1c1ccccc1OCC#N (stereo not given),–,–,–,–,–,–
CC(C)(C)C(=O)Nc1sc2c(c1-c1nc3ccccc3[nH]1)CCCC2,83,–,–,–,–,–
O=C1NN(c2cccc(Br)c2)C(=O)/C1=C\c1ccc(O)cc1,·,·,–,·,15,–
O=C(Nc1nc(-c2ccc(F)cc2)cs1)c1ccc(N2C(=O)CCC2=O)cc1,–,–,–,–,24.9,–
CCN(C(=O)c1cc2c(=O)[nH]c3ccc(C)cc3c2s1)c1ccccc1C,96.0,–,–,·,–,–
CC(=O)N(c1ccc(C(F)(F)F)cc1)S(=O)(=O)c1ccc(N2C(=O)CCC2=O)cc1,·,·,–,·,–,–
COc1ccc(NC(=O)CC2C(=O)N(c3cccc(OC)c3)C(=O)N2CCC(C)C)cc1 (stereo not given),–,–,–,–,11,–
O=C(NCc1ccco1)c1cc(-c2ccccc2)on1,–,–,–,59.7,10.5,–
Cc1ccc(C)c(N2CCN(C(=O)CCc3nc(-c4ccccc4)no3)CC2)c1,·,·,–,·,15,–
SMILES,CHOP inhibitor,EBV gp42 inh,TbMetRS inhib,WT yeast gro inh,GRIN3A LBD mod,MPTP inh
COc1ccc(-c2noc(CCC(=O)O)n2)cc1,–,–,–,–,–,–
NS(=O)(=O)c1ccc(N/C=C\C(=O)c2cccc3ccccc23)cc1,–,–,–,–,–,–
CC1(Cc2ccccc2Cl)C(=O)Nc2cc(-c3ccccc3Cl)ccc21 (stereo not given),·,·,–,·,·,–
Cc1cc2nc3c(=O)[nH]c(=O)[nH]c3nc2c([N+](=O)[O-])c1N,–,150,–,–,–,–
COc1cccc(C(=O)N2CCN(Cc3cn[nH]c3-c3ccc(F)cc3F)CC2)c1,–,–,–,–,–,–
O=[N+]([O-])c1ccc2cn[nH]c2c1,–,–,–,–,14.3,–
CCN(CC)C(=O)c1cc2c(=O)c3cc(F)ccc3oc2nc1C,–,–,–,–,–,–
O=C(CC1C(=O)NCCN1Cc1ccccc1C(F)(F)F)NC1CCCC1 (stereo not given),·,·,–,·,–,–
CCc1nnc(NC(=O)Nc2ccccc2OC)s1,–,–,–,58.5,–,–
Cc1cccc(N2CCN(C(=O)CCCOc3ccccc3)CC2)c1C,83.9,–,–,–,–,–
Cc1cc(Cl)ccc1OCCCC(=O)OCC(=O)Nc1cccc(S(N)(=O)=O)c1,·,·,–,·,10,–
O=C(Nc1ccc(Oc2cccnc2)cc1)C1CCCCN1Cc1ccc(CO)o1 (stereo not given),·,·,–,·,10,–
COc1cc(/C=C2\C(=O)ON=C2c2ccccc2)cc(Cl)c1O,–,–,–,–,–,–
CC1CC(C)CN(CCOc2cccc(Cl)c2Cl)C1 (stereo not given),73,–,–,–,–,–
O=S(=O)(NCCSCc1ccc(Cl)cc1Cl)c1ccc2c(c1)OCCO2,–,–,–,73,–,–
Nc1nc(-c2ccccn2)nc(N)c1Cc1c(F)cccc1Cl,71,–,–,–,–,–
O=C(Nc1nnc(Cc2c[nH]c3ccccc23)s1)c1ccc(Cl)cc1Cl,–,–,–,–,26,–
CCSc1n[nH]c2nc3c(c(=O)n12)C1(CCCCC1)Cc1ccccc1-3,–,–,–,·,–,–
Cc1nc(SCC(=O)NCCc2ccccc2)c2c(=O)n(C)c(=O)n(C)c2n1,·,·,–,·,–,–
COc1ccc(NC(=O)Nc2nnc(Cc3ccccc3)s2)cc1,·,·,–,·,–,–
CCc1cc(-c2n[nH]c(=S)n2-c2cccc(C)c2)cs1,–,–,–,61.3,–,–
Cc1nc2sccn2c(=O)c1S(=O)(=O)Nc1ccc(N2CCOCC2)cc1,·,·,–,·,·,–
COc1ccccc1NC(=O)c1cc(S(=O)(=O)N2CCCCCC2)ccc1F,·,·,–,·,–,–
CCCCCn1c(SCc2cccc(C)c2)nc2c1c(=O)[nH]c(=O)n2C,92.4,–,–,–,–,–
CCOC(=O)C1=C(CN2CCOCC2)NC(=O)NC1c1cc(C)ccc1C (stereo not given),–,–,–,–,–,–
SMILES,CHOP inhibitor,EBV gp42 inh,TbMetRS inhib,WT yeast gro inh,GRIN3A LBD mod,MPTP inh
Cc1cc(C)c(CSc2ncc(-c3ccc([N+](=O)[O-])cc3)[nH]2)c(C)c1,74.6,–,–,–,12.1,–
COc1ccc(-c2cnc(N)nc2-c2ccc(OC)cc2O)cc1,–,–,–,–,–,–
N#Cc1ccccc1Cn1c(=O)n(C2CCCC2)c(=O)c2ccccc21,–,–,–,–,–,–
CC1CC1C(=O)OCC(=O)NCc1ccc(Cl)cc1Cl (stereo not given),–,–,–,82,–,–
O=C(Nc1nnc(Cc2ccc([N+](=O)[O-])cc2)s1)Nc1ccccc1F,74,–,–,–,–,–
CSc1ccc(CN(C)C(=O)c2ccc(S(=O)(=O)Nc3c(C)n(C)n(-c4ccccc4)c3=O)cc2)cc1,·,·,–,·,–,–
O=C(O)c1ccc(N2C(=O)/C(=C/c3ccc(-c4ccc([N+](=O)[O-])cc4)o3)C=C2c2ccccc2)cc1,–,82,–,–,–,–
O=C1c2ccccc2C(=O)N1CCOc1cccc(Br)c1,·,·,–,·,11.1,–
CCC(C)Nc1nc(SC(C(C)=O)C(C)=O)nc(N(C)C)n1 (stereo not given),–,–,–,–,–,–
O=C(NCCc1ccccc1)C(=O)NCC1OCCCN1S(=O)(=O)c1cc(F)ccc1F (stereo not given),·,·,–,·,–,–
CCOc1ccc(C2CC(=O)NC(SC)=C2C#N)cc1 (stereo not given),–,–,–,–,–,–
